Compounds with a hit are over-represented: about 5.5% of the library has one in this group of screens.
Cl transport mod: KCC2 (human) Cl- transport modulation; Q9H2X9; KCC2 cells, thallium flux FluoZin-2 fluorescence; 190,000 tested, 2.2% active; B-score of Tl+ flux slope (higher = more flux/activation; lower = inhibition) at 10 µM;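 active = thallium flux slope and its plate-corrected score both differing from the plate sample mean at a set confidence after two filtering rounds, in either direction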;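 note: slope of fluorescence scaled to starting intensity during 10 to 20 s after thallium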
Target sequence (Q9H2X9 whole entry, looked up): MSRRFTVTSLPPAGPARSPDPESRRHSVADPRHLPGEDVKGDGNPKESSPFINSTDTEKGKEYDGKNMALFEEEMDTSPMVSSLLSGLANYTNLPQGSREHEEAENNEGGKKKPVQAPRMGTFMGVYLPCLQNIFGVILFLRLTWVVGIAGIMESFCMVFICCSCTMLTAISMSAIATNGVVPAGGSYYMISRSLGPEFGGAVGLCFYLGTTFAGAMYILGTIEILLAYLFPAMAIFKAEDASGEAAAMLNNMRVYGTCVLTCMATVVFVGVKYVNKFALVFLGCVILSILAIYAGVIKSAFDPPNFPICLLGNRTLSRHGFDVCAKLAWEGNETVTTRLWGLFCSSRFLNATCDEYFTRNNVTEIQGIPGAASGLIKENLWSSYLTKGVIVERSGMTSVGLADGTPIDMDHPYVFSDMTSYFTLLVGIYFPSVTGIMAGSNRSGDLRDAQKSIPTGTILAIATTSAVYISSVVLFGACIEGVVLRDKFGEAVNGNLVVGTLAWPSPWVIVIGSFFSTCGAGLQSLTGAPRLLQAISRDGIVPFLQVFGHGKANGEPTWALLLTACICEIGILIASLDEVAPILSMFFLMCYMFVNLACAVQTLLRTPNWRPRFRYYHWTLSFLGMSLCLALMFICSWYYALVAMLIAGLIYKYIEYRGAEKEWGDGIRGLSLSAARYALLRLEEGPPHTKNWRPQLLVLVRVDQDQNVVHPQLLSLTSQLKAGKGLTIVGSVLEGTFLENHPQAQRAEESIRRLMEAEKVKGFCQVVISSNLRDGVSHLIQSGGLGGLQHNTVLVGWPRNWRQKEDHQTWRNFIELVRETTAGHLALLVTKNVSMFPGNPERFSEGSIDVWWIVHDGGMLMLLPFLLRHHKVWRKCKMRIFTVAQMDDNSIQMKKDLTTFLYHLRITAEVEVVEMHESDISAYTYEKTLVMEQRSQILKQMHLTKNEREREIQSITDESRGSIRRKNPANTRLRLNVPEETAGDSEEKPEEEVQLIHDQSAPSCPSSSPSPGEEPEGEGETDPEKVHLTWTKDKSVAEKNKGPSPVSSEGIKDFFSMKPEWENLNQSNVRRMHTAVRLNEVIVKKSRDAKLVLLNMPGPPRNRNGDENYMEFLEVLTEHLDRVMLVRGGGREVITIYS
WT yeast gro inh: growth inhibition of WT yeast, mitochondrial fusion screen | mitochondrial fusion phenotypic screen, WT strain | inhibition, % at 10 µM | 190,000 tested, 2.1% active; in the data active = inhibition above about 58%; tested in S. cerevisiae
RAM inhibit: blocks the yeast RAM network; S. cerevisiae dse1pr::URA3 reporter, 5-FOA growth OD615, 2 d; analog-sensitive cbk1-as2 kinase mutant strain; inhibition, % at 50 µM; 190,000 tested, 1.8% active;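 active = inhibition above a set limit, 3 SD over mean compound inhibition, cut at about 8.4% in these data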;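 note: inhibition rescues growth on 5-FOA so higher OD means more RAM inhibition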
Yeast growth inh: yeast BB579 growth reduction in restrictive medium. S. cerevisiae BB579 growth, OD615, 48 h. inhibition, % at 10 µM. 140,000 tested, 0.51% active. AID 804;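 active = inhibition above a set limit, 3 SD over the mean compound inhibition, cut at about 44% in these data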
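System: DeaD yeast strain BB579; buffer or medium: CSMM-D dextrose restrictive medium; technique: OD at 615 nm; schedule: 4 h cell preincubation, 48 h compound exposure, 30 °C humidified; doses: single 10 µM dose; controls: amphotericin B 10 µg/mL, positive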
Yeast lifespan up: yeast lifespan extension. S. cerevisiae growth with nicotinamide, OD615; deaD strain in restrictive glucose medium. inhibition of the nicotinamide effect, % at 10 µM. 130,000 tested, 0.68% active. AID 775;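 active = inhibition above a set limit, placed 3 SD over the median of all compounds, cut at about 26% in these data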
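assay system = DeaD-strain S. cerevisiae | measured by = absorbance at 615 nm | probe or stimulus = nicotinamide 1.5 mM | buffer or medium = CSMM-D glucose medium, restrictive | times = 48 h at 30 °C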
KCC2 secondary: KCC2 (human) modulation, secondary assay. shares compounds with Cl transport mod. HEK293-KCC2, thallium flux, FluoZin2 fluorescence; stronger effect = higher value. normalised thallium flux (F/F0 slope) at 10 µM. 3,700 tested, 15% active. AID 1713;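 active = thallium flux slope above the same plate's solvent-only control mean plus 3 SD; inconclusive = the two replicate wells disagree; inactive = no significant difference from solvent-only control wells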
KCC2 bumet counter: thallium flux despite bumetanide block in KCC2 cells, secondary assay 3. normalized thallium flux at 10 µM. shares compounds with Cl transport mod. HEK293-KCC2 + bumetanide/ouabain, thallium flux FluoZin2; stronger effect = higher value. 3,700 tested, 49% active;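 active = thallium entry rate above the same plate's blocked-transporter control wells by more than 3 SD; inconclusive = the two repeat wells disagree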;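 note: raw slope of fluorescence over initial fluorescence between 10 and 20 s after thallium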
KCC2 secondary2: confirmation of human KCC2 transport modulators; shares compounds with Cl transport mod; HEK293-KCC2, thallium flux FluoZin2 fluorescence; actives lie on both sides; F/F0 rise rate, 10–20 s post-thallium; normalized thallium flux at 10 µM; 3,700 tested, 23% active; AID 1715;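 active = thallium flux slope more than 3 SD above or below the plate's solvent-only control mean, mostly below; inconclusive = the two repeat wells disagreed; inactive = no significant shift from solvent-only controls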
HEK counter1: parental HEK flux effect, counter-screen; shares compounds with Cl transport mod; HEK293 parental cells, thallium flux FluoZin2, ouabain; baseline-ratio fluorescence slope, 10–20 s after thallium; thallium flux rate (normalised fluorescence) at 10 µM; 3,700 tested, 46% active;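 active = thallium flux rate significantly above the same plate's solvent-only control wells, beyond their mean plus 3 SD; inconclusive = the two replicate wells gave conflicting results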
KCC2 retest ouab: modulates human KCC2 on retest with ouabain. shares compounds with Cl transport mod. HEK293-KCC2, thallium flux FluoZin2 fluorescence; bidirectional: low = inhibitor, high = activator. raw Tl+ flux slope (below DMSO = inhibition, above = activation) at 10 µM. 3,700 tested, 48% active. AID 1717;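 active = thallium flux slope beyond 3 SD from same-plate DMSO control mean in most replicates, usually higher, sometimes lower; inconclusive = repeat tests gave conflicting results; inactive = no significant difference from controls in most replicates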;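 note: slope of initial-normalized fluorescence between seconds 10 and 20 after thallium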
HEK counter2: parental HEK flux effect, counter-screen 2. HEK293 parental, thallium flux FluoZin-2 fluorescence slope. thallium flux slope at 10 µM. shares compounds with Cl transport mod. AID 1718. 3,700 tested, 33% active;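 active = thallium flux slope above the same plate's solvent-control mean plus 3 SD in both duplicate wells; inconclusive = duplicate wells that disagreed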;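 note: run without ouabain in cells lacking the KCC2 cotransporter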
A number is an active result; – = inactive; ? = inconclusive; · = no result given.

SMILES	Cl transport mod	WT yeast gro inh	RAM inhibit	Yeast growth inh	Yeast lifespan up	KCC2 secondary	KCC2 bumet counter	KCC2 secondary2	HEK counter1	KCC2 retest ouab	HEK counter2
CCC1CCCCN1S(=O)(=O)c1ccc(C(=O)Nc2nnc(-c3ccccc3Cl)o2)cc1 (stereo not drawn)	18.6	–	–	–	–	0.0148	0.0708	–	0.0344	0.0417	?
CC1Cc2ccccc2N1C(=O)/C=C/c1cccc(F)c1 (stereo not drawn)	-4.4	–	–	·	·	–	–	0.023	–	0.015	–
COC(=O)c1c(NS(C)(=O)=O)sc2c1CCCC2	–	–	–	–	–	·	·	·	·	·	·
CC(C)CCC(CC(C)O)c1n[nH]c(=S)n1-c1ccccc1 (stereo not drawn)	–	–	–	–	–	·	·	·	·	·	·
N#C/C(=C\c1ccc(-c2cccc([N+](=O)[O-])c2)o1)C(=O)Nc1nc(-c2cccs2)cs1	4	·	·	·	·	–	0.0099	–	0.018	?	–
C=CCn1c(SCC(=O)Nc2ccc3c(c2)CCC3)nc2ccccc2c1=O	–	–	–	–	–	·	·	·	·	·	·
Cc1ccccc1C1CC(c2cccs2)Nc2nnnn21 (stereo not drawn)	–	–	–	·	·	·	·	·	·	·	·
O=C(CN(C1CC1)S(=O)(=O)c1ccc(S(=O)(=O)NC2CCCCC2)cc1)Nc1ccccc1	–	–	–	–	–	·	·	·	·	·	·
C/C(=N\OCC(=O)Nc1ccc(F)c(F)c1F)c1cc2ccccc2o1	–	–	–	–	–	·	·	·	·	·	·
COc1ccccc1OCC(=O)N1CC2(C)CC1CC(C)(C)C2 (stereo not drawn)	4.98	–	–	–	–	–	–	–	–	–	–
O=C(N/N=C/c1ccccn1)c1sc2ccccc2c1Cl	153	·	·	·	·	0.0091	0.11	0.054	0.1	0.089	0.082
O=C(O)/C=C/c1ccc2c(-c3ccccc3)onc2c1	–	–	–	–	–	·	·	·	·	·	·
O=C(C1=C[C@@H](c2ccccc2)C[C@@H](OCc2ccc(CO)cc2)O1)N1CCCCCCC1	–	–	–	·	·	·	·	·	·	·	·
Oc1c(C(c2ccccc2Cl)N2CCCC2)ccc2cccnc12 (stereo not drawn)	2.9	–	–	·	·	–	0.0085	–	0.01	–	0.013
Cc1ccccc1N/C(SCc1cccc(Br)c1)=C(/C#N)C(N)=O	–	–	–	–	–	·	·	·	·	·	·
CC1Cc2ccccc2N1CC(=O)Nc1ccc(Cl)c(S(=O)(=O)N(C)C)c1 (stereo not drawn)	–	–	–	·	·	·	·	·	·	·	·
Cn1cc(Cl)c(C(=O)NC(=S)Nc2sc3c(c2C#N)CCCCC3)n1	11	–	–	–	–	–	0.021	?	0.019	0.033	0.021
CCOC(=O)c1sc2nc(C)nc(SCC(=O)N(C)C3CCS(=O)(=O)C3)c2c1C (stereo not drawn)	23.7	–	–	·	·	–	0.06	0.052	0.0486	0.0479	0.0458
COc1ccc2c(c1)O[C@@H](c1cccc(C(F)(F)F)c1)[C@H](O)C2=O	8.78	–	–	–	–	–	0.00931	–	0.0112	?	?
CC(=O)Nc1nc(-c2ccc(Br)s2)cs1	–	–	–	–	–	·	·	·	·	·	·
CCCC(C)NC(=O)COc1ccc(S(=O)(=O)c2ccc(OCC(=O)NC(C)CCC)cc2)cc1 (stereo not drawn)	–	–	–	–	–	·	·	·	·	·	·
O=C(CCc1nc2ccccc2s1)N1CCN(S(=O)(=O)c2cccs2)CC1	-4.1	–	–	–	–	–	–	–	–	–	–
Cc1cc(C(=O)Nc2sc3c(c2C#N)CCC3)no1	–	–	–	–	–	·	·	·	·	·	·
Cc1sc2ncnc(SC(C)C#N)c2c1C (stereo not drawn)	3.76	–	–	–	–	?	0.0258	–	0.0105	?	?
Nc1ccccc1C(=O)NNC1=C(C(=O)C(F)(F)F)CCC1	–	·	·	·	·	·	·	·	·	·	·
